This is a sample that favours compounds with a hit; in the whole collection about 4.2% have one here.
CHOP inh: inhibitors of CHOP induction in ER stress response; CHO-K1 CHOP-promoter luciferase, tunicamycin-induced, 15-18 h; inhibition, % at 10 µM; 3.8% of 220,000 active; AID 2732;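 active means compounds that reduced the stress-induced luciferase reporter signal by more than about 70% of percent inhibition, limit read from the data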;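 further: 0% = tunicamycin plus vehicle and 100% = wells without tunicamycin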
Lipid droplet: hepatic lipid droplet formation modulation. AML12 mouse hepatocytes, oleate lipid droplets, BODIPY imaging. inhibition, % at 6.5 µM. 0.4% of 240,000 active;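 active means lipid droplet intensity inhibited by at least 50%, with more than 500 cells counted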
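Assay system: AML12 hepatocytes (mouse) / Also added: 100 µM oleic acid challenge / Times: overnight treatment with compound plus oleate / Detection: high-content imaging of BODIPY-stained droplets and DAPI nuclei / Evaluation: % inhibition of lipid droplet signal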
UPR XBP1 act: activators of adaptive arm of unfolded protein response (XBP1); 0.33% of 330,000 active; CHO-XBP1 luciferase reporter, IRE1-XBP1 UPR activation, luminescence; percent of tunicamycin response, DMSO as zero; activation, % at 20 µM;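 active means versus positive control, 20 µM dose yields 30% or more activation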;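 further: 100% = tunicamycin at 10 µg/mL and 0% = DMSO only wells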
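Assay system: IRE1-XBP1 luciferase reporter CHO line. Input: 1000 cells/well. Buffer or medium: F12 with 10% serum. Doses: 20 µM, 1% DMSO. Times: overnight seeding at 37 °C, 6 h compound treatment at 37 °C. Technique: Steady-Glo luciferase glow luminescence, 10 min after reagent addition.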
ANO1 activ: mouse TMEM16A channel activation, primary screen; HEK293 TMEM16A/YFP-H148Q/I152L, iodide quench fluorescence; active compounds read low; B-score at 10 µM; 0.3% of 340,000 active; AID 623877;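 active means fluorescence-ratio B-score plate-corrected deviation score at least 3 library SD below zero, with starting fluorescence score within 5 deviations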;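 further: channel opened by trigger with iodide after compound preincubation; score built on the fluorescence ratio of max minus min over baseline; more negative score means more quench and so TMEM16A activation or potentiation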
Target sequence (Q8BHY3 whole entry, looked up): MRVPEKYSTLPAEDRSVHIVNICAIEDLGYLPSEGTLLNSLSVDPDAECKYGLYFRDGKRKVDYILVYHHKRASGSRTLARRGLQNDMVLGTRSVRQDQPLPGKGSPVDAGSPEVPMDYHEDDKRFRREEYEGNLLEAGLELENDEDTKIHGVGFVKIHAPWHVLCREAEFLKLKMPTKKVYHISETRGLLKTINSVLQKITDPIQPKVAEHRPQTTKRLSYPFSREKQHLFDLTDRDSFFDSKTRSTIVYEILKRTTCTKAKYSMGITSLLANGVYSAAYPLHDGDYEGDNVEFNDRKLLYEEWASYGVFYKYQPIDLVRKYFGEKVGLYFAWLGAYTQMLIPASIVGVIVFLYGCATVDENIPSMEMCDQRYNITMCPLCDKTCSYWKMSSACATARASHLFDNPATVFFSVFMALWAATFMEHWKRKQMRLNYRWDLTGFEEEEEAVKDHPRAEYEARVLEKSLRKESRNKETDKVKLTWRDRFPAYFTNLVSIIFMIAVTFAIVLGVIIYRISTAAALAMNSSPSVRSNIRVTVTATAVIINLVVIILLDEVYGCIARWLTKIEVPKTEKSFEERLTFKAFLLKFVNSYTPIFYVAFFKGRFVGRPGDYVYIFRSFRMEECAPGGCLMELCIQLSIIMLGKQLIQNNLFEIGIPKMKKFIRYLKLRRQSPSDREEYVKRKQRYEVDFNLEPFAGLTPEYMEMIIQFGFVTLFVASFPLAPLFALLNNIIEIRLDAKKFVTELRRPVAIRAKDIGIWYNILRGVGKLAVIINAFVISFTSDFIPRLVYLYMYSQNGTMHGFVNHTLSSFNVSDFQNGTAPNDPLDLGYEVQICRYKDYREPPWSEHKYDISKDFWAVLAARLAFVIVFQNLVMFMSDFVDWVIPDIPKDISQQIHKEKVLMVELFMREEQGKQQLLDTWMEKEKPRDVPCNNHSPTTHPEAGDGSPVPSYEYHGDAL
UPR CHOP act: activators of apoptotic arm of unfolded protein response (CHOP). CHO-CHOP luciferase reporter, UPR activation, luminescence; percent of tunicamycin response over DMSO baseline. activation, % at 10 µM. 0.34% of 330,000 active. AID 449763;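 active means at 10 µM dose, activation of 40% or more, normalized to positive control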;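 further: 100% = tunicamycin at 10 µg/mL and 0% = DMSO alone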
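Dosing – one dose, 10 µM in 0.5% DMSO · System – CHO-CHOP cells, stable luciferase reporter of PERK-eIF2a-CHOP signalling · Input – 500 cells/well · Control set – tunicamycin 10 µg/mL final as positive, DMSO-only wells as negative · Timing – 6 h compound treatment, 37 °C · Measure – % activation vs tunicamycin · Technique – luminescence read with Steady-Glo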
TMEM16A inh: inhibitors of mouse TMEM16A calcium-activated chloride channel; Q8BHY3; AID 588511; normalized B-score (activity score, 25-100; higher = stronger inhibition) at 10 µM; HEK293 TMEM16A/YFP iodide influx fluorescence, ionomycin; 1.2% of 310,000 active;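 active means ratio plate-corrected score three or more library SD toward inhibition, starting fluorescence score within five deviations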;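 further: score derived from kinetic fluorescence span divided by baseline fluorescence per well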
Active calls of the source: *.

How did CC1=C([N+](=O)[O-])C(c2cccc(Br)c2)C2=C(N1)c1ccccc1C2=O (centres undefined) do in these assays?
CHOP inh: 28.7; Lipid droplet: inconclusive; UPR XBP1 act: 17.0; ANO1 activ: inactive; UPR CHOP act: -1.6; TMEM16A inh: 100*

What do the screens show for `COc1ccc(S(=O)(=O)N2CCCOC2CNC(=O)C(=O)NCCCn2ccnc2)cc1OC` (centres undefined)?
CHOP inh: 4.3; Lipid droplet: -3.4; UPR XBP1 act: -0.6; ANO1 activ: inactive; UPR CHOP act: -2.6; TMEM16A inh: inactive

Results for Cc1ccsc1/C=N/NC(=O)c1cc(-c2ccncc2)nc2ccccc12 ?
CHOP inh: 17.7; Lipid droplet: inconclusive; UPR XBP1 act: 9.3; ANO1 activ: -4.97*; UPR CHOP act: -1.7; TMEM16A inh: inactive

What do the screens show for `CCN=C1S/C(=C\c2ccc(O)c(OCC)c2)C(=O)N1CC`?
CHOP inh: 42.0; Lipid droplet: 2.4; UPR XBP1 act: 15.6; ANO1 activ: inactive; UPR CHOP act: 1.9; TMEM16A inh: inactive

What do the screens show for `COC(=O)c1oc2ccccc2c1NC(=O)CN1CCCC1`?
CHOP inh: 72.0*; UPR XBP1 act: -1.1; ANO1 activ: inactive; UPR CHOP act: -1.3; TMEM16A inh: inactive

What do the screens show for `N#CCc1nc2ccccc2c(=O)[nH]1`?
CHOP inh: -7.1; Lipid droplet: 3.6; UPR XBP1 act: -0.7; ANO1 activ: inactive; UPR CHOP act: 3.9; TMEM16A inh: inactive

What do the screens show for `O=C(N1CCN(c2ccccc2F)CC1)C12CC3CC(CC(C3)C1)C2`?
CHOP inh: -20.8; Lipid droplet: -23.3; UPR XBP1 act: 0.5; ANO1 activ: inactive; UPR CHOP act: 0.0; TMEM16A inh: inactive

What do the screens show for `COC(=O)C1=C(C)NC2=C(C(=O)c3ccccc32)C1c1cccc(OC)c1` (centres undefined)?
CHOP inh: -1.4; Lipid droplet: -2.6; UPR XBP1 act: 1.1; ANO1 activ: inactive; UPR CHOP act: 2.0; TMEM16A inh: inactive

How did CC1CN(S(=O)(=O)c2ccc(C(=O)N(C)C3CCCCC3)cc2)CC(C)O1 (centres undefined) do in these assays?
UPR XBP1 act: -2.9; ANO1 activ: inactive; UPR CHOP act: 3.4

What do the screens show for `CC(=O)Oc1c(I)cc(I)cc1C(=O)Nc1ccc(Cl)cc1`?
Lipid droplet: 16.8; UPR XBP1 act: -4.5; ANO1 activ: inactive; UPR CHOP act: -1.0; TMEM16A inh: 100*

How did CCn1c(CN2CCOCC2)nnc1SCC(=O)Nc1cccc(C)c1 do in these assays?
Lipid droplet: 2.9; UPR XBP1 act: -4.5; ANO1 activ: inactive; UPR CHOP act: 1.2; TMEM16A inh: inactive

How did COc1cc(C(=O)OCC(=O)N2CCNC2=O)cc(Cl)c1OC do in these assays?
UPR XBP1 act: -0.8; ANO1 activ: inactive; UPR CHOP act: 1.7

Results for O=C(CNC(=O)/C=C/c1ccco1)N=Nc1c(O)[nH]c2ccccc12 ?
Lipid droplet: -1.7; UPR XBP1 act: -3.2; ANO1 activ: inactive; UPR CHOP act: 2.6; TMEM16A inh: inactive

What do the screens show for `COCCCNc1nc2ccccc2nc1NS(=O)(=O)c1ccc(Cl)cc1`?
UPR XBP1 act: -7.2; ANO1 activ: inactive; UPR CHOP act: 1.1; TMEM16A inh: inactive

How did CCOc1ccc(NC(=S)NC(=O)c2c(Cl)c(C)nn2C)c([N+](=O)[O-])c1 do in these assays?
CHOP inh: 72.6*; Lipid droplet: -32.5; UPR XBP1 act: -3.4; ANO1 activ: inactive; UPR CHOP act: 2.5; TMEM16A inh: inactive

How did CSCCC(NC(=O)c1ccccc1)C(=O)N1CCN(C(c2ccccc2)c2ccccc2)CC1 (centres undefined) do in these assays?
Lipid droplet: -5.8; UPR XBP1 act: -0.8; ANO1 activ: inactive; UPR CHOP act: 0.5; TMEM16A inh: inactive

Results for Cc1ccc([C@H]2C(C(=O)O)=CC[C@@H](c3ccc(C(C)C)cc3)N2S(=O)(=O)c2ccc(C)cc2)cc1 ?
UPR XBP1 act: 2.7; UPR CHOP act: 0.5

Results for CCSC1=N/C(=C\c2ccc(C(=O)O)cc2)C(=O)S1 ?
CHOP inh: 26.5; UPR XBP1 act: 1.7; ANO1 activ: inactive; UPR CHOP act: -0.5; TMEM16A inh: inactive

What do the screens show for `O=C1C2ON(c3ccc(Cl)cc3)C(c3ccco3)C2C(=O)N1c1ccccc1` (centres undefined)?
CHOP inh: 74.1*; Lipid droplet: 4.8; UPR XBP1 act: -0.1; ANO1 activ: inactive; UPR CHOP act: 0.3; TMEM16A inh: inactive

Results for Nc1nc(-c2cccnc2)nn1C(=O)Cc1ccccc1 ?
CHOP inh: 77.6*; Lipid droplet: -0.2; UPR XBP1 act: -0.6; ANO1 activ: inactive; UPR CHOP act: 0.1; TMEM16A inh: inactive

What do the screens show for `CCN1C(=O)C(O)(CC(=O)/C=C/C=C/c2ccccc2)c2ccccc21` (centres undefined)?
CHOP inh: -15.4; UPR XBP1 act: -0.8; ANO1 activ: inactive; UPR CHOP act: 1.5; TMEM16A inh: inactive

Results for Cc1ccc(C(C#N)c2ccc3c(C(F)(F)F)cc(C(F)(F)F)nc3n2)cc1 (centres undefined) ?
CHOP inh: 59.7; UPR XBP1 act: 5.4; ANO1 activ: inactive; UPR CHOP act: 12.3; TMEM16A inh: 100*

What do the screens show for `COc1cc2c(=O)n(Cc3ccccc3)c(=O)n(CC(=O)NCc3ccco3)c2cc1OC`?
CHOP inh: 70.9*; Lipid droplet: 2.4; ANO1 activ: inactive

Results for Nc1ccccc1NC(=O)c1ccccc1 ?
CHOP inh: 19.2; UPR XBP1 act: 3.7; ANO1 activ: inactive; UPR CHOP act: 1.4; TMEM16A inh: inactive

What do the screens show for `CCN1C(=O)[C@H]2[C@@H](c3ccc(-c4ccc(C(C)=O)cc4)c(OC)c3)N[C@@](Cc3ccccc3)(C(=O)OC)[C@H]2C1=O`?
UPR XBP1 act: -1.5; ANO1 activ: inactive; UPR CHOP act: 1.6; TMEM16A inh: inactive

How did O=C(Nc1ccc(N2CCOCC2)cc1)c1ccncc1 do in these assays?
CHOP inh: 19.7; Lipid droplet: 8.7; UPR XBP1 act: 1.4; ANO1 activ: inactive; UPR CHOP act: 1.3; TMEM16A inh: inactive

How did Cc1coc2c1C(=O)C(=O)c1c-2ccc2c1CCCC2(C)C do in these assays?
CHOP inh: 16.1; Lipid droplet: 18.2; UPR XBP1 act: 8.2; ANO1 activ: inactive; UPR CHOP act: 6.8; TMEM16A inh: inactive

Results for Cc1cc(C)n(C(=O)/C(C#N)=N/Nc2cc(Cl)cc(Cl)c2)n1 ?
CHOP inh: 34.5; Lipid droplet: -4.1; UPR XBP1 act: -0.2; ANO1 activ: inactive; UPR CHOP act: 0.9; TMEM16A inh: 100*

What do the screens show for `N#Cc1ccsc1NC(=O)COC(=O)CCCSc1nc2ccccc2s1`?
CHOP inh: 72.8*; UPR XBP1 act: -1.7; ANO1 activ: inactive; UPR CHOP act: -1.1; TMEM16A inh: inactive

Results for CC(C)CN=Cc1c(O)c([N+](=O)[O-])cc2oc3c(c12)CCCC3 ?
CHOP inh: 84.1*; Lipid droplet: -5.7; UPR XBP1 act: -1.6; ANO1 activ: inactive; UPR CHOP act: 0.8; TMEM16A inh: inactive
